From ChEMBL document CHEMBL1122883, “An interdisciplinary approach to the design of new structures active at the beta-adrenergic receptor. Aliphatic oxime ether derivatives” (J Med Chem, 1985) come the findings set out here.

Assay [1] deals with Beta-2 adrenergic receptor (Cavia porcellus) (UniProt Q8K4Z4). The assay is described as follows: Specific antagonistic activity difference against beta-2 adrenergic receptor of isolated guinea pig tracheal strips. Type of assay: functional.
In assay [2] the target is Beta-1 adrenergic receptor (Cavia porcellus) (UniProt B0FL73). The assay is described as follows: Specific antagonistic activity difference against beta-1 adrenergic receptor of isolated guinea pig atria. The class given is functional.
Beta-1 adrenergic receptor (Cavia porcellus), sequence (B0FL73 1-467): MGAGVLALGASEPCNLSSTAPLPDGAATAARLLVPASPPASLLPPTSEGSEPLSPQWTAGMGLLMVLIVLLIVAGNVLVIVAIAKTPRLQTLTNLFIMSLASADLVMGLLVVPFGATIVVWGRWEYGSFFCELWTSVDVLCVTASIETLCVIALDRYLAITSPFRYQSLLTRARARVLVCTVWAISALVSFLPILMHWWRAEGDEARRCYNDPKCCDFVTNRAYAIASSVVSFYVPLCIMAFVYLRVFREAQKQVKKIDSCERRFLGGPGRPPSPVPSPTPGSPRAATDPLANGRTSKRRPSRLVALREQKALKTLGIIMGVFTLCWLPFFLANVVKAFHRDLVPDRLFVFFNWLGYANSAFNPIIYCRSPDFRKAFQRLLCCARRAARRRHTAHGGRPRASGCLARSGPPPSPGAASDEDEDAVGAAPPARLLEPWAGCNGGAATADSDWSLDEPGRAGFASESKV
Assay [3] has as its target Beta-2 adrenergic receptor (Cavia porcellus, UniProt Q8K4Z4). Kind of assay: Antagonistic activity against beta-2 adrenergic receptor on isolated guinea pig tracheal strips. The class given is functional, tissue-based, Trachea. The conditions noted are these: read-out: pA2 (converted). The method, boiled down:
(§1)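 Tracheal strips from male adult guinea pigs (300–350 g) in Krebs–Henseleit with ascorbic acid (0.1 mg/mL) and phentolamine (0.1 μg/mL), 37 °C, 95% O2–5% CO2. Strips were under 0.5 g tension, stabilized 30 min, and given steady tone with carbachol 5 × 10^-7 M. Isotonic recording. Agonist dose–response curves to noradrenaline and isoprenaline were run before and after 20 min antagonist contact.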

In assay [4] the target is Beta-1 adrenergic receptor (Cavia porcellus) (UniProt B0FL73). Kind of assay: (§2) Antagonistic activity against beta-1 adrenergic receptor of isolated guinea pig atria. The class given is functional. Summed up: (§3)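 Antagonism was assessed from dose–response curves to noradrenaline and isoprenaline obtained before and after a 20 min contact period with the test antagonist. Each agonist was allowed to act until maximal response.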

In assay [5] the target is Beta-1 adrenergic receptor (Cavia porcellus, UniProt B0FL73). The assay is described as §2. The class given is functional. The conditions noted are these: read-out: pA2 (converted). The method, boiled down:
as §3

Assay [6] deals with Beta-2 adrenergic receptor (Cavia porcellus) (UniProt Q8K4Z4). Kind of assay: Antagonistic activity against beta-2 adrenergic receptor of isolated guinea pig tracheal strips. To be noted: Trachea. The class given is functional, tissue-based. The method, boiled down: as §1
Assay [7] deals with Beta-1 adrenergic receptor (Cavia porcellus) (UniProt B0FL73).
For assay [8] the target is unchanged. The assay is described as follows: […] activity against beta-1 adrenergic receptor on isolated guinea pig atria. Type of assay: functional. Summed up:
as §3

For assay [9] the target is unchanged. Kind of assay: Stimulating activity against beta-1. The method, boiled down:
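Agonist given until maximal response was reached, building dose–response curves. Affinity expressed as pD2, calculated by the Ariëns–Van Rossum method.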

Beta-2 adrenergic receptor (Cavia porcellus), sequence (Q8K4Z4 whole entry, looked up): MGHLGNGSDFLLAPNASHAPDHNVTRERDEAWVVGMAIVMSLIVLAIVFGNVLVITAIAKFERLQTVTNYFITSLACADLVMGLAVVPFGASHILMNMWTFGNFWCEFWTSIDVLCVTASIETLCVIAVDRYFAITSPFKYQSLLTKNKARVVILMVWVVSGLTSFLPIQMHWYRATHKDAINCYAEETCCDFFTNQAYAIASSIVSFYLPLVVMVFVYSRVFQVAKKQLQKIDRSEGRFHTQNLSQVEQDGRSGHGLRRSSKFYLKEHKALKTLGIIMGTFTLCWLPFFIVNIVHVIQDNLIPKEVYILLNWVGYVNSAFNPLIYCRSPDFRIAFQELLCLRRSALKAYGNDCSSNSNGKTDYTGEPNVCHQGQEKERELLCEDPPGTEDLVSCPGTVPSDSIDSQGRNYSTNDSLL
Beta-2 adrenergic receptor, sequence (Q8K4Z4 whole entry): as the sequence (Q8K4Z4 whole entry, looked up) above
Beta-1 adrenergic receptor, sequence (B0FL73 whole entry): as the sequence (B0FL73 1-467) above

For the compound `CC(C)NCC(O)CON=C1CCCCC1` (centres undefined), the figures for the pA2 - pA10 in assay [1] and in [2] were 0.5 and 0.82, respectively. The figures for the Kb in assay [3] and in [5] were 72.4 nM and 20000 nM, respectively. In addition, the pA10 in [4] is 3.88; in assay [6], 6.64.

Take `CCC(CC)=NOCC(O)CNC(C)(C)C` (centres undefined): the figures for the pA2 - pA10 in assay [1] and in assay [2] were 0.84 and 0.71, respectively. The Kb is 10.5 nM in assay [3] and 1260 nM in [5]. Besides, the results for the pA10 in assay [4] and in [6] were 5.19 and 7.14, respectively.

For `CCCC(CCC)=NOCC(O)CNC(C)(C)C` (centres undefined), the pA2 - pA10 in [1] was found to be 0.69; in [2] it was 0.85. Further, the Kb in assay [3] was 2.4 nM; in assay [5], 4680 nM. Moreover, the pA10 in [4] turned out to be 4.48; in [6] it was 7.93.

In the case of `CCC(CC)=NOCC(O)CNC(C)C` (centres undefined), the pA2 - pA10 worked out at 0.81 in assay [1] and 0.78 in assay [2]. The Kb in [3] is 4.17 nM; in assay [5], 955 nM. Also, the pA10 in [4] worked out at 5.24; in [6] it was 7.57.

Regarding `CC(C)NCC(O)CON=C(C(C)C)C(C)C` (centres undefined), the pA2 - pA10 in [1] is 0.9; in assay [2], 0.89. For the same compound, the figures for the Kb in assay [3] and in assay [5] were 3.02 nM and 17000 nM, respectively. For the same compound, the pA10 was determined as 3.88 in [4] and 7.62 in [6]. The compound also yielded a pD2 in assay [7] of 6.08.

`OCc1ccc(O)c(O)c1` had a pD2 in assay [8] of 8.44.

As to `COc1ccc(OC)c(C(O)C(C)NC(C)(C)C)c1` (centres undefined) [BUTOXAMINE], the pA2 - pA10 is 0.93 in assay [1] and 0.37 in [2]. Besides, the Kb in assay [3] is 129 nM; in assay [5], 44700 nM. Moreover, the pA10 in assay [4] was found to be 3.98; in assay [6] it was 5.96.

Turning to `CC(C)(C)NCC(O)CON=C1CCCCC1` (centres undefined), the pA2 - pA10 came to 0.6 in assay [1] and 0.78 in assay [2]. The Kb in assay [3] is 38.9 nM; in [5], 8320 nM. Further, the pA10 in [4] came out at 4.3; in assay [6], 6.81.

Consider `CCCC(CCC)=NOCC(O)CNC(C)C` (centres undefined), for which the figures for the pA2 - pA10 in assay [1] and in [2] were 0.714 and 0.55, respectively. Also, the figures for the Kb in assay [3] and in assay [5] were 6.31 nM and 20900 nM, respectively. Besides, the results for the pA10 in assay [4] and in assay [6] were 4.13 and 7.49, respectively.

With `CC(C)C(=NOCC(O)CNC(C)(C)C)C(C)C` (centres undefined), the pA2 - pA10 in [1] was found to be 0.82; in assay [2], 0.9. Further, the Kb was 22.9 nM in assay [3] and 14500 nM in assay [5]. In addition, the pA10 in assay [4] is 3.94; in [6] it was 6.82. In assay [9], this compound returned a pD2 of 6.12.

For the compound `CC(C)(C)NCC(O)CON=C1CCCC1` (centres undefined), the pA2 - pA10 in assay [1] stood at 0.88; in assay [2], 0.69. Besides, the Kb is 174 nM in [3] and 53700 nM in assay [5]. The pA10 in assay [4] was found to be 3.58; in assay [6], 5.88.

Take `CC(C)NCC(O)CON=C1CCCC1` (centres undefined): the pA2 - pA10 in assay [1] was 0.71; in assay [2], 0.8. Also, the Kb in assay [3] was 155 nM; in assay [5], 24500 nM. Further, the pA10 is 3.81 in assay [4] and 6.09 in assay [6].
